According to ChEMBL document CHEMBL4715832, “Isoquinoline-based biaryls as a robust scaffold for microtubule inhibitors” (Eur J Med Chem, 2020):
Blank lines part the entries; values can stand above or below the compound they belong to. The source made the active and inactive calls. No cut-off for these calls is given here.

How the values were obtained:
HeLa [1] = test: Antiproliferative activity against human HeLa cells assessed as reduction in cell growth after 48 hrs by resazurin dye based fluorescence assay; type: functional
Procedure, shortened: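 HeLa cells grown in DMEM with 10% FCS and penicillin/streptomycin, 37 °C, 5% CO2. Seeded 5,000 cells/well, treated 24 h later with DMSO 1% final, then incubated 48 h. Resazurin reduction to resorufin measured over 3 h at 37 °C by fluorescence (ex 544/em 590 nm). Normalised to cosolvent control (100%) and cell-free wells (0%). Means of at least three independent experiments.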

HeLa [2] = test: Induction of microtubule network depolymerization in human HeLa cells after 24 hrs by immunofluorescence staining based confocal microscopic analysis; type: cell-based
Procedure, shortened: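 HeLa cells seeded on glass coverslips (50,000 cells/well), allowed to adhere 18 h, then treated 24 h. Fixed with 0.5% glutaraldehyde, quenched with 0.1% NaBH4, blocked with PBS + 10% FCS. Stained with rabbit anti-alpha-tubulin (1:400, 1 h), then Alexa Fluor 488 anti-rabbit secondary, with DAPI nuclear counterstain. Imaged by confocal microscopy, including z-stack projections.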

tubulin (Sus scrofa) = test: Inhibition of porcine tubulin polymerization at 20 uM preincubated for 10 mins followed by GTP addition by turbidimetric method
[3] = Stability in human liver microsomes assessed as parent compound remaining at 2 uM measured immediately in absence of cofactor; type: ADME, Microsome; details: read-out: Stabilty
[4] = Stability in human liver microsomes assessed as parent compound remaining at 2 uM measured after 10 mins in presence of cofactor; type: ADME, Microsome; details: read-out: Stabilty
[5] = tested on: liver microsomes (Mus musculus); test: Stability in mouse liver microsomes assessed as parent compound remaining at 2 uM measured immediately in presence of cofactor; details: read-out: Stabilty
[6] = Stability in human liver microsomes assessed as parent compound remaining at 2 uM measured after 30 mins in presence of cofactor; type: ADME, Microsome; details: read-out: Stabilty
[7] = Stability in human liver microsomes assessed as parent compound remaining at 2 uM measured after 20 mins in presence of cofactor; type: ADME, Microsome; details: read-out: Stabilty
CYP2C19 = CYP2C19 (Homo sapiens, UniProt P33261); test: Inhibition of human CYP2C19 at 10 uM relative to control; type: ADME
CYP2C19, sequence (P33261 whole entry, canonical isoform): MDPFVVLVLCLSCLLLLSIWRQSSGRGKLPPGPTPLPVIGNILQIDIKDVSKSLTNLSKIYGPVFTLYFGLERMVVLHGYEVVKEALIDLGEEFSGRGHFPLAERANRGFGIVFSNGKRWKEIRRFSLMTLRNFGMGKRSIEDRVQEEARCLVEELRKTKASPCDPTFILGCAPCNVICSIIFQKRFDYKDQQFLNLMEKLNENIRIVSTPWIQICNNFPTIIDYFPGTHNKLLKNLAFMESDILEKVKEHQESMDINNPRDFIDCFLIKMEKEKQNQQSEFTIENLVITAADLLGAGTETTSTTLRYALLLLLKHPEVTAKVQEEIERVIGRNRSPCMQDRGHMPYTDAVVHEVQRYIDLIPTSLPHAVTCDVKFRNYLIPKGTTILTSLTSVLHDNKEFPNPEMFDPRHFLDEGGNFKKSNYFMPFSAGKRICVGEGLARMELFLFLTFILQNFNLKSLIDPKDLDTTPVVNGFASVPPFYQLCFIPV
Procedure, shortened: (§1)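 Inhibition measured against five human cytochrome P450 isoforms, with test compound at 10 µM, applied as the dephosphorylated phenol.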

hERG (KCNH2) [8] = target: T1, hERG (KCNH2) (Homo sapiens, UniProt Q12809); test: Inhibition of human ERG at 25 uM by fluorescence polarization assay relative to control
T1 sequence (Q12809 whole entry): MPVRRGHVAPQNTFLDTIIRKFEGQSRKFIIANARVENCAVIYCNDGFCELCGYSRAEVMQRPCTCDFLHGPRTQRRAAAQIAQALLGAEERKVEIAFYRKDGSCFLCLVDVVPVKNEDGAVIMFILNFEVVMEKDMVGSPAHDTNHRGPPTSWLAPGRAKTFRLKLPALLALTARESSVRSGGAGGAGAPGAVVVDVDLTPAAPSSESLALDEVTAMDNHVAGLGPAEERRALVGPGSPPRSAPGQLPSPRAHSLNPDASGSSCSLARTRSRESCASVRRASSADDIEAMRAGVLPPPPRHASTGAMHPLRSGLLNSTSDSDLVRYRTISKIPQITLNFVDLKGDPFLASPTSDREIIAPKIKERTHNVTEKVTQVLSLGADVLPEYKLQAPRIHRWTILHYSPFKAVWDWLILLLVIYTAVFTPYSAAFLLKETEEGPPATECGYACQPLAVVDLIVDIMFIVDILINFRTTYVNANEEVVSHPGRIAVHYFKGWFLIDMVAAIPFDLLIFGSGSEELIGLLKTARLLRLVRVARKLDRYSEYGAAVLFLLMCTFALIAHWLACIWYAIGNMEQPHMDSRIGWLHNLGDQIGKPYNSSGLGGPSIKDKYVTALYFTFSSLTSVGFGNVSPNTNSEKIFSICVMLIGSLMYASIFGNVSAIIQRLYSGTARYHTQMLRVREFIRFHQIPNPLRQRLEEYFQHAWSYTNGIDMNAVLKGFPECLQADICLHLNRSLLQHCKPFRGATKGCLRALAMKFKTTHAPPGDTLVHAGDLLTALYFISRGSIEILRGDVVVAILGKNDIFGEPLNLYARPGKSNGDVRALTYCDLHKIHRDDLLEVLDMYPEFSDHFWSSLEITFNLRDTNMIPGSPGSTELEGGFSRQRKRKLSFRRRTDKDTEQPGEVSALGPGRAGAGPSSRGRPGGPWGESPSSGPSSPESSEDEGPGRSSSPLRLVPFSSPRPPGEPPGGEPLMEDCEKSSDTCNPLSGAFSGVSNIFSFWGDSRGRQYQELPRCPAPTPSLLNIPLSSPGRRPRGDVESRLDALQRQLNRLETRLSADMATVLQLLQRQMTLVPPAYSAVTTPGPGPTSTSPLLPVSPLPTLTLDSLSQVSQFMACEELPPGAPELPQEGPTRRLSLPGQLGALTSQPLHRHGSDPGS
Procedure, shortened: (§2)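 hERG channel inhibition measured with a fluorescence polarisation reporter assay, applied to the dephosphorylated phenol.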

[9] = Stability in human liver microsomes assessed as parent compound remaining at 2 uM measured after 40 mins in presence of cofactor; type: ADME, Microsome; details: read-out: Stabilty
[10] = tested on: liver microsomes (Mus musculus); test: Stability in mouse liver microsomes assessed as parent compound remaining at 2 uM measured after 10 mins in presence of cofactor; details: read-out: Stabilty
[11] = Stability in human liver microsomes assessed as parent compound remaining at 2 uM measured immediately in presence of cofactor; type: ADME, Microsome; details: read-out: Stabilty
CYP2D6 = CYP2D6 (Homo sapiens, UniProt P10635); test: Inhibition of human CYP2D6 at 10 uM relative to control; type: ADME; procedure, shortened: as §1
CYP2D6, sequence (P10635 whole entry): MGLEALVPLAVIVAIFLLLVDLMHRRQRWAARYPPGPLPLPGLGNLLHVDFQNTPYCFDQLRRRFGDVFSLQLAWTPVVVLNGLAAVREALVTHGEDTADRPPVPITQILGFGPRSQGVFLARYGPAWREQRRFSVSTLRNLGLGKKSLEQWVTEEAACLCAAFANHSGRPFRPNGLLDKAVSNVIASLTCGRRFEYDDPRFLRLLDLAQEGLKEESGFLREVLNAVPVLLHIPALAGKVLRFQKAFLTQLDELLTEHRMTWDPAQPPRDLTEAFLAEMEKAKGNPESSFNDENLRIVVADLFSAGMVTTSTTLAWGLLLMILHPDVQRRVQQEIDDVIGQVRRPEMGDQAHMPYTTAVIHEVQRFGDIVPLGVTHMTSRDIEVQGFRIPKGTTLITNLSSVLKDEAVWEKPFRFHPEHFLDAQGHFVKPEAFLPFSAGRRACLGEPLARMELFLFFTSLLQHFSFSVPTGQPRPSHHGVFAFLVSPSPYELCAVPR

[12] = Stability in human liver microsomes assessed as parent compound remaining at 2 uM measured after 40 mins in absence of cofactor; type: ADME, Microsome; details: read-out: Stabilty
[13] = tested on: liver microsomes (Mus musculus); test: Half life in mouse liver microsomes at 2 uM
[14] = tested on: liver microsomes (Mus musculus); test: Stability in mouse liver microsomes assessed as parent compound remaining at 2 uM measured after 20 mins in presence of cofactor; details: read-out: Stabilty
[15] = tested on: liver microsomes (Mus musculus); test: Stability in mouse liver microsomes assessed as parent compound remaining at 2 uM measured immediately in absence of cofactor; details: read-out: Stabilty
[16] = tested on: liver microsomes (Mus musculus); test: Stability in mouse liver microsomes assessed as parent compound remaining at 2 uM measured after 40 mins in presence of cofactor; details: read-out: Stabilty
hERG (KCNH2) [17] = target: T1, hERG (KCNH2); test: Inhibition of human ERG at 5 uM by fluorescence polarization assay relative to control; procedure, shortened: as §2
CYP2C9 = CYP2C9 (Homo sapiens, UniProt P11712); test: Inhibition of human CYP2C9 at 10 uM relative to control; type: ADME; procedure, shortened: as §1
CYP2C9, sequence (P11712 whole entry): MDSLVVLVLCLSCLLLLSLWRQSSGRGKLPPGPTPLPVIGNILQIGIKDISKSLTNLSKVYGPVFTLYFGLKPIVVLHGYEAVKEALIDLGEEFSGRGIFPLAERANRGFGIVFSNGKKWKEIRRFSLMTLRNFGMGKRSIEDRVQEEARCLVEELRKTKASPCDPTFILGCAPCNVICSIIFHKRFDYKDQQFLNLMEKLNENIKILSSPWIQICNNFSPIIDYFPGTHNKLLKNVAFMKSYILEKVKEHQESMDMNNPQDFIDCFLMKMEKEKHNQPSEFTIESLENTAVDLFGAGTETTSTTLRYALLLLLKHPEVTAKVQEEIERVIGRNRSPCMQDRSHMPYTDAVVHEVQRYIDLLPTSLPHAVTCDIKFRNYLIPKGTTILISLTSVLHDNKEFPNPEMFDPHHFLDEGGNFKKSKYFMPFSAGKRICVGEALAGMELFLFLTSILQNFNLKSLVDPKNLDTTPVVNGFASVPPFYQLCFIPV

HL-60 = test: Antiproliferative activity against human HL-60 cells assessed as reduction in cell growth after 24 hrs by MTT assay; type: functional, cell-based; details: HL-60, 24 h
Procedure, shortened: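 HL-60 cells grown in RPMI 1640 with 10% FCS, no antibiotics, 37 °C, 5% CO2. Seeded 9,000 cells/well, treated 24 h later with DMSO cosolvent at 1% final. After 24 h, MTT 0.5 mg/mL for 2 h, absorbance read. Normalised to cosolvent control (100%) and Triton X-100-treated cells (0%). Means of at least three independent experiments.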

hERG (KCNH2) [18] = target: T1, hERG (KCNH2); test: Inhibition of human ERG at 1 uM by fluorescence polarization assay relative to control; procedure, shortened: as §2
[19] = Half life in human liver microsomes at 2 uM; type: ADME, Microsome
CYP3A4 = CYP3A4 (Homo sapiens, UniProt P08684); test: Inhibition of human CYP3A4 at 10 uM relative to control; type: ADME; procedure, shortened: as §1
CYP3A4, sequence (P08684 whole entry): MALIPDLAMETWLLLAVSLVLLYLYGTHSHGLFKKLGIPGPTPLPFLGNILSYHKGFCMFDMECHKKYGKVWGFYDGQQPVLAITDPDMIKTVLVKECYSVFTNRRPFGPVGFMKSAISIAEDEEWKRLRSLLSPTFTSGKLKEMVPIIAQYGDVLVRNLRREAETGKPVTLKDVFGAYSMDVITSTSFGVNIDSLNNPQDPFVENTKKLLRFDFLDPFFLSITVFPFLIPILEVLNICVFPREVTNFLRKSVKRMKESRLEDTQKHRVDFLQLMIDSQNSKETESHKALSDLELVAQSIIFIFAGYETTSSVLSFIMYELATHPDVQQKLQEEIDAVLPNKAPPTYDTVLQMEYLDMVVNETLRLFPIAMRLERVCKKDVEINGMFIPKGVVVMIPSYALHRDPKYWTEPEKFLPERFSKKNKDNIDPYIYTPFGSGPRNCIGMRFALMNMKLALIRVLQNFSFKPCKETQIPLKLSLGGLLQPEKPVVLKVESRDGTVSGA

CYP1A2 = target: T2, CYP1A2 (Homo sapiens, UniProt P05177); test: Inhibition of human CYP1A2 at 10 uM relative to control; type: ADME; procedure, shortened: as §1
T2 sequence (P05177 whole entry): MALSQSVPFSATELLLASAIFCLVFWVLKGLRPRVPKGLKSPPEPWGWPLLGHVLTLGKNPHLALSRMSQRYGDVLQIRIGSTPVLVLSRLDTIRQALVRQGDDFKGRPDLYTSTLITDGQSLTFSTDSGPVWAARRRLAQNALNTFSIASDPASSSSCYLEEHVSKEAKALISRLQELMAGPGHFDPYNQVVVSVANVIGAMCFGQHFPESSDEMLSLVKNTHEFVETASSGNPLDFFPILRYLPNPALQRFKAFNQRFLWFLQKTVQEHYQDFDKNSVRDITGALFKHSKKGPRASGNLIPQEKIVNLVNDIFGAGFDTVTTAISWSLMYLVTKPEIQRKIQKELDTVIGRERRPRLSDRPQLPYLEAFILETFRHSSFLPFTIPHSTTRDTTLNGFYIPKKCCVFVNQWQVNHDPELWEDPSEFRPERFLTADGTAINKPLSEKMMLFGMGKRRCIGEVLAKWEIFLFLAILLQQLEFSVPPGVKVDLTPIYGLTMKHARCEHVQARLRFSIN

[20] = tested on: liver microsomes (Mus musculus); test: Stability in mouse liver microsomes assessed as parent compound remaining at 2 uM measured after 40 mins in absence of cofactor; details: read-out: Stabilty
[21] = tested on: liver microsomes (Mus musculus); test: Stability in mouse liver microsomes assessed as parent compound remaining at 2 uM measured after 30 mins in presence of cofactor; details: read-out: Stabilty
HeLa [22] = test: Induction of microtubule network depolymerization in human HeLa cells assessed as accumulation of rounded cells at 120 nM after 24 hrs by immunofluorescence staining based confocal microscopic analysis; type: cell-based
Procedure, shortened: (§3)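 HeLa cells on glass coverslips (50,000/well), adhered 18 h, then treated 24 h (DMSO 1% final). Fixed with 0.5% glutaraldehyde, quenched with 0.1% NaBH4, blocked in PBS + 10% FCS. Stained with rabbit anti-alpha-tubulin (1:400, 1 h) and Alexa 488 goat anti-rabbit secondary, with DAPI nuclear counterstain. Imaged by confocal microscopy with z-stack projections.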

[23] = Toxicity in ip dosed Balb/c mouse; type: organism-based; details: in vivo
Procedure, shortened: (§4)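 Single-administration dose escalation in male and female Balb/c mice, given i.p. or i.v., to find the maximal tolerated dose of the phosphate prodrug.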

HeLa [24] = test: Induction of microtubule network depolymerization in human HeLa cells assessed as induction of mitotic arrest at 120 nM after 24 hrs by immunofluorescence staining based confocal microscopic analysis; type: cell-based; procedure, shortened: as §3
[25] = Toxicity in Balb/c mouse at 25 mg/kg, iv administered at 48 hrs interval for 3 times; type: organism-based; details: in vivo
Procedure, shortened: (§5)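 Male and female Balb/c mice dosed 3 times at 48 h intervals with 25 mg/kg of the phosphate prodrug, by the route named, and monitored for tolerability.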

HeLa [26] = test: Inhibition of tubulin polymerization in human HeLa cells harboring EB3-YFP plasmid assessed as disappearance of […] comet at 10 uM after 2 mins by microscopic analysis; type: cell-based
Procedure, shortened: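 HeLa cells (12,000/well) transiently transfected 24 h after seeding with EB3-YFP plasmid, imaged 24 h later by spinning-disc confocal at 37 °C, 5% CO2 (514 nm, 300 ms exposure, 45 frames/min). Five reference frames taken, compound added, 2 min incubation, then 5 more frames. EB3 comets counted by maxima detection; 7 cells from three independent trials.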

HeLa [27] = test: Induction of microtubule network depolymerization in human HeLa cells assessed as appearance of defective spindles at 120 nM after 24 hrs by immunofluorescence staining based confocal microscopic analysis; type: cell-based; procedure, shortened: as §3
[28] = Toxicity in iv dosed Balb/c mouse; type: organism-based; details: in vivo; procedure, shortened: as §4
[29] = Solubility of compound in aqueous buffer; type: physicochemical
[30] = Toxicity in Balb/c mouse at 25 mg/kg, ip administered at 48 hrs interval for 3 times; type: organism-based; details: in vivo; procedure, shortened: as §5
HeLa [31] = test: Induction of microtubule network depolymerization in human HeLa cells assessed as appearance of defective chromosome alignment at 120 nM after 24 hrs by immunofluorescence staining based confocal microscopic analysis; type: cell-based; procedure, shortened: as §3
HeLa [32] = test: Cell cycle arrest in human HeLa cells assessed as accumulation at G2/M phase at 500 nM measured after 24 hrs by propidium iodide staining based flow cytometry; type: functional
Procedure, shortened: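 HeLa cells seeded 50,000/well, treated 24 h; collected, stained with 2 mg/mL propidium iodide at 4 °C for 30 min, analysed by flow cytometry (30,000 cells per condition); cells assigned to sub-G1, G1, S and G2/M by DNA content (PI signal). DMSO cosolvent 1% final.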

EC50 (HeLa [1]): > 100000 nM
SMILES: COc1ccc(-c2nccc3c(OC)c(OC)c(OC)cc23)c(C(=O)O)c1

EC50 (HeLa [1]): 15000 nM
SMILES: COc1cccc(-c2nccc3c(OC)c(OC)c(OC)cc23)c1

EC50 (HeLa [1]): > 20000 nM
SMILES: COc1cc2ccnc(-c3cc(OC)c(OC)c(OC)c3)c2cc1OC
Activity (HeLa [2]): Dose-dependent effect

Continued, compound first:

SMILES: COc1cc2c(-c3cc(OC)c(OC)c(OC)c3)nccc2cc1F
Activity (HeLa [1]): Dose-dependent effect | EC50 (HeLa [1]): 280 nM | Activity (HeLa [2]): Dose-dependent effect | inhibition (tubulin (Sus scrofa)): Active

SMILES: COc1cc2c(-c3cc(OC)c(OC)c(OC)c3)nccc2cc1O
remaining at 0 min, 2 µM [3]: 100% | remaining at 10 min, 2 µM [4]: 99% | remaining at 0 min, 2 µM [5]: 100% | remaining at 0.5 h, 2 µM [6]: 75% | remaining at 20 min, 2 µM [7]: 84% | inhibition at 10 µM (CYP2C19): -49% | inhibition at 25 µM (hERG (KCNH2) [8]): -5% | remaining at 40 min, 2 µM [9]: 69% | remaining at 10 min, 2 µM [10]: 93% | Activity (HeLa [1]): Dose-dependent effect | EC50 (HeLa [1]): 120 nM | remaining at 0 min, 2 µM [11]: 100% | inhibition at 10 µM (CYP2D6): 19% | remaining at 40 min, 2 µM [12]: 98% | half-life at 2 µM [13]: 1.12 h | remaining at 20 min, 2 µM [14]: 82% | remaining at 0 min, 2 µM [15]: 100% | remaining at 40 min, 2 µM [16]: 67% | inhibition at 5 µM (hERG (KCNH2) [17]): -18% | inhibition at 10 µM (CYP2C9): 16% | EC50 (HL-60): 340 nM | inhibition at 1 µM (hERG (KCNH2) [18]): -3% | half-life at 2 µM [19]: 1.13 h | inhibition at 10 µM (CYP3A4): 13% | inhibition at 10 µM (CYP1A2): -4% | remaining at 40 min, 2 µM [20]: 105% | remaining at 0.5 h, 2 µM [21]: 73%

SMILES: COC(=O)Nc1nc2cc(C(=O)c3cccs3)ccc2[nH]1 [NOCODAZOLE]
EC50 (HeLa [1]): 40 nM

SMILES: COc1cc2c(-c3cc(OC)c(OC)c(OC)c3)nccc2cc1OP(=O)([O-])[O-].[Na+].[Na+]
Activity (HeLa [22]): Active | Activity (HeLa [1]): Dose-dependent effect | EC50 (HeLa [1]): 170 nM | MTD [23]: 32 mg/kg | Activity (HeLa [2]): Dose-dependent effect | Activity (HeLa [24]): Active | Activity [25]: Non-Toxic | inhibition (HeLa [26]): Active | Activity (HeLa [27]): Active | MTD [28]: 50 mg/kg | solubility [29]: > 10 mM | Activity [30]: Non-Toxic | EC50 (HL-60): 570 nM | Activity (HeLa [31]): Active | Activity (HeLa [32]): Active

SMILES: COc1ccc2ccnc(-c3cc(OC)c(OC)c(OC)c3)c2c1
Activity (HeLa [1]): Dose-dependent effect | EC50 (HeLa [1]): 180 nM | Activity (HeLa [2]): Dose-dependent effect
